Reference: publication PMC9315039 (Angewandte Chemie (International Ed. in English), 2022)
Where two headings read alike, the source gives them in different places.

Experiments:
SIRT5 [1] = biological target: T1, SIRT5 (Homo sapiens, UniProt Q9NXA8); test: End-point SIRT5 deglutarylase inhibition assay; format: biochemical; settings: Figure 1A; inhibitor 100 μM; NI = no inhibition
T1 sequence (Q9NXA8 34-310): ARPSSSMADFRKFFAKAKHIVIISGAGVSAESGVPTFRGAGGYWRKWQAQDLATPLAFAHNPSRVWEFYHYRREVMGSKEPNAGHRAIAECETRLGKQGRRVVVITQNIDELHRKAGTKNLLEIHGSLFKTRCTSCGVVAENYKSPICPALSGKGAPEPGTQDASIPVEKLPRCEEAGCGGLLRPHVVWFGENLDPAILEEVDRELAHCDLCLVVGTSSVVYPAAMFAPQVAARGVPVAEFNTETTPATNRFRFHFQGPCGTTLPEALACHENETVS
In short: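 End-point deglutarylase assay using recombinant SIRT5 (150 nM) with Ac-LGKglut-AMC substrate (50 μM). Results are given as IC50 from dose-response curves (mean ± SD) or as %-inhibition at stated concentrations. Each value comes from at least two individual assays run in duplicate.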

SIRT5 [2] = biological target: T1, SIRT5; test: Continuous SIRT5 enzyme inhibition assay; format: biochemical
In short: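 Continuous trypsin-coupled progression-curve assay with SIRT5 80 nM, NAD⁺ 500 μM, Ac-LGKglu-AMC 40 μM and trypsin 1.70 ng×μL⁻¹, run at several inhibitor concentrations. k_obs was plotted against inhibitor concentration and fitted to slow-binding mechanism A or B, giving Ki and rate constants.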

SIRT5 in HEK293T cells = biological target: T2, SIRT5 in HEK293T cells (Homo sapiens, UniProt Q9NXA8); test: Isothermal dose-response cellular thermal shift assay; format: cell-based
T2 sequence (Q9NXA8 37-310): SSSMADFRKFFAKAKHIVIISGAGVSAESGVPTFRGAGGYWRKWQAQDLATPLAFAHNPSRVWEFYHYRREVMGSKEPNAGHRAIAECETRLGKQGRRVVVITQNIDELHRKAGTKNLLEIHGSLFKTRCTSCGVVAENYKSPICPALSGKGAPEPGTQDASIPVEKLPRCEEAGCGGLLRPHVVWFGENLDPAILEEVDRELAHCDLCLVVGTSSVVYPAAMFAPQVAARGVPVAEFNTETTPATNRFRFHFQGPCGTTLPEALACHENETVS
In short: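 ITDRF-CETSA in HEK293T cells. Cells were treated 2 h with test compound at 2.6 nM–10 μM, with a reference inhibitor at 10 μM as internal control. Samples were heated at 52 °C and soluble SIRT5 was detected by immunoblot. EC50 came from fitted dose-response curves (n≥2), and EC50s of masked/unmasked pairs were compared.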

HEK293T cells = test: MTT cell viability assay, HEK293T; format: cell-based, human; settings: concentrations up to 100 μM
In short: (§1)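 Viability dose-response in cultured SKM-1, OCI-AML2, MOLM-13 (AML) and HEK293T cells, with concentrations up to 100 μM. GI50 was taken from dose-response curves. Data come from three individual assays performed in duplicate.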

SKM-1 cells = test: MTT cell viability assay, SKM-1; format: cell-based; settings: concentrations up to 100 μM
In short: as §1

[3] = system: SIRT5 activity in HeLa cells; test: Live cell imaging of SIRT5 activity; format: cell-based; settings: 10 μM inhibitor, co-treatment with labeled peptide substrate 250 µM, 6 hours
In short: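 HeLa cells were co-treated with a dye-labeled succinylated peptide substrate and test compound at 10 μM. Mitochondrial SIRT5 desuccinylation triggers peptide self-assembly, and the resulting fluorescence was read in cells. This was single-concentration only, without dose-response.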

SMILES | %-inhibition of SIRT5 deglutarylase activity at 100 μM (SIRT5 [1]) | Ki (SIRT5 [2]) | EC50 (SIRT5 in HEK293T cells) [µM] | other results
CCCCNC(=S)NCCCC[C@H](NS(=O)(=O)c1cccc(F)c1)C(=O)N[C@@H](Cc1c[nH]c2ccccc12)C(=O)NC1CCC1 [Compound 2] | did not show substantial inhibition |  |  | 
O=C(NC1CCC1)[C@H](Cc1c[nH]c2ccccc12)NC(=O)[C@H](CCCCNC(=S)NCCCO)NS(=O)(=O)c1cccc(F)c1 [Compound 3] | did not show substantial inhibition |  |  | 
NC(=O)CCNC(=S)NCCCC[C@H](NS(=O)(=O)c1cccc(F)c1)C(=O)N[C@@H](Cc1c[nH]c2ccccc12)C(=O)NC1CCC1 [Compound 4] |  | micromolar range |  | 
O=C1CC(CCNC(=S)NCCCC[C@H](NS(=O)(=O)c2cccc(F)c2)C(=O)N[C@@H](Cc2c[nH]c3ccccc23)C(=O)NC2CCC2)=NO1 [Compound 22] |  |  | > 10 | Ki (SIRT5 [2]; Ki): ~0.1 µM
O=C(NC1CCC1)[C@H](Cc1c[nH]c2ccccc12)NC(=O)[C@H](CCCCNC(=S)NCCc1nnn[nH]1)NS(=O)(=O)c1cccc(F)c1 [Compound 24] |  | low nanomolar range | 1.3 | decrease in viability of HEK293T cells (HEK293T cells): None of the acidic compounds 1, 16, and 24 caused substantial decrease in viability; decrease in viability of SKM-1 cells (SKM-1 cells): None of the acidic compounds 1, 16, and 24 caused substantial decrease in viability; inhibition of SIRT5 activity in HeLa cells (fluorescence) [3]: inhibition of SIRT5 activity
O=C(CCNC(=S)NCCCC[C@H](NS(=O)(=O)c1cccc(F)c1)C(=O)N[C@@H](Cc1c[nH]c2ccccc12)C(=O)NC1CCC1)NO [Compound 27] |  | micromolar range |  | 
